The target in one test is Focal adhesion kinase 1 (Homo sapiens, UniProt Q05397). The test can be described thus: Inhibition of N-terminal GST-fused human truncated FAK (376 to 1052 residues) expressed in baculovirus expression system using tyrosine kinase peptide as substrate measured after 50 mins in presence of ATP by homogenous time resolved flourescence assay.
For another test, the system named is U-87 MG. As to the kind of experiment: Antiproliferative activity against human U-87MG cells assessed as inhibition of cell growth measured after 72 hrs by MTT assay. Type of test: functional, cell-based, U-87MG ATCC. Put shortly: (§1)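 Cells were seeded at 4000–5000/well and held 24 h at 37 °C in 5% CO2. Compounds were added at the indicated final concentrations and incubated 72 h. MTT was added (5 mg/mL in PBS, stated as final) for 4 h at 37 °C. Formazan was dissolved in DMSO and absorbance read at 490 nm. The 50% growth-inhibitory concentration is the mean of three independent experiments ± SE.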
On the technique in general: Tetrazolium assays rely on reduction of a dye to a coloured formazan, in cell work by metabolically active cells.

A further test concerns A549. The test can be described thus: Antiproliferative activity against human A549 cells assessed as inhibition of cell growth measured after 72 hrs by MTT assay. The conditions noted are these: A549, 72 h. It counts as functional, cell-based. The method, boiled down: as §1
Another test relates to MDA-MB-231. The test can be described thus: Antiproliferative activity against human MDA-MB-231 cells assessed as inhibition of cell growth measured after 72 hrs by MTT assay. It counts as functional, cell-based. The conditions noted are these: MDA-MB-231, 72 h. The method, boiled down:
as §1

The test system of another test is HK-2. As to the kind of experiment: Cytotoxicity against human HK2 cells assessed as inhibition of cell proliferation measured after 72 hrs by MTT assay. It counts as cell-based. The following applies: HK-2, 72 h. The method, boiled down:
as §1

From ChEMBL document CHEMBL4765248, “Design, synthesis, biological evaluation and molecular docking study of novel thieno[3,2-d]pyrimidine derivatives as potent FAK inhibitors” (Eur J Med Chem, 2020) come the findings set out here.

pIC50: −log10 of the molar value.

Sequence of Focal adhesion kinase 1 (Q05397 whole entry, the tested form may be a part): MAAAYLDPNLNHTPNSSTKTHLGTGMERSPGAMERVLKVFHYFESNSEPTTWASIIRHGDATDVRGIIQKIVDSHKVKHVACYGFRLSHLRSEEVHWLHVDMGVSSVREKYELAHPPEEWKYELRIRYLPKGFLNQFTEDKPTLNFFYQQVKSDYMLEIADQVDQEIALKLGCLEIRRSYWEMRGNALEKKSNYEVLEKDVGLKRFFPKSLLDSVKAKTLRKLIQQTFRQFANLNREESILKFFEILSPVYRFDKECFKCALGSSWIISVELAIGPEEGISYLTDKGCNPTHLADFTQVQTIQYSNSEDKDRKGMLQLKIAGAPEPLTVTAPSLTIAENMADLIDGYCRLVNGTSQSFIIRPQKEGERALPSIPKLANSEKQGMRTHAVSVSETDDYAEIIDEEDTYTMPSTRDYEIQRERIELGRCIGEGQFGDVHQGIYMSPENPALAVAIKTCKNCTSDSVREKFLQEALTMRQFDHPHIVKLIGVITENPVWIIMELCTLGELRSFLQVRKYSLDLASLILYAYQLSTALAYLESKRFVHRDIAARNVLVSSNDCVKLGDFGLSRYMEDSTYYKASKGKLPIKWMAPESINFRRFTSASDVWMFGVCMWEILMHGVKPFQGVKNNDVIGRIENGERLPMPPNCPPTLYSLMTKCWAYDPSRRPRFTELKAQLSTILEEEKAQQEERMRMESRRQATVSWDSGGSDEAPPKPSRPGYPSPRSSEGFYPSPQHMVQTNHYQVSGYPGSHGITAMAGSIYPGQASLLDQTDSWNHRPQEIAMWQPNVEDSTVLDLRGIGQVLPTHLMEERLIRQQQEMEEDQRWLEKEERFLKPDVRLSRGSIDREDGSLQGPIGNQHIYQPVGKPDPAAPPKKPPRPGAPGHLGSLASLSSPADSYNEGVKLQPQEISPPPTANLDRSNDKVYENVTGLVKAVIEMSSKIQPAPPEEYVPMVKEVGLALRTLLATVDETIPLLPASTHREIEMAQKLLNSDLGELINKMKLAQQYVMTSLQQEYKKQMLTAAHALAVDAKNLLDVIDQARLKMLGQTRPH

On to `COc1ccccc1-c1csc2cnc(Nc3ccc(C(=O)NC4CCNCC4)cc3C(F)(F)F)nc12`, for which the negative-log IC50 (pIC50) was 6.15 on Focal adhesion kinase 1, 5.68 with U-87 MG, 5.39 in the test with A549 and 5.56 with MDA-MB-231.

`COc1cc(C(=O)NC2CCNCC2)ccc1Nc1ncc2scc(-c3ccccc3OC)c2n1`: the pIC50 on Focal adhesion kinase 1 was 7.57; in the test on U-87 MG, 5.19; in the test with A549, 5.54; in the test on MDA-MB-231, 5.65; in the test on HK-2, 4.91.

Consider `COc1ccccc1-c1csc2cnc(Nc3ccc(C(=O)NC4CCOCC4)c(F)c3)nc12`, for which the negative logarithm of the IC50 (pIC50) on Focal adhesion kinase 1 is 6.93; in the test with A549, 5.24; with MDA-MB-231 it was 5.27.

On to `COc1ccccc1-c1csc2cnc(Nc3ccc(NC(=O)[C@@H]4CCCNC4)cc3)nc12`, for which the pIC50 on Focal adhesion kinase 1 was 6.70; in the test on U-87 MG, 6.44; in the test on A549 it was 6.39; with MDA-MB-231, 6.39.

Turning to `COc1ccccc1-c1csc2cnc(Nc3ccc(C(=O)NC4CCNCC4)cc3F)nc12`, the negative logarithm of the IC50 (pIC50) on Focal adhesion kinase 1 is 7.32; in the test on U-87 MG, 5.63; with A549, 5.56; in the test on MDA-MB-231, 5.79.

Consider `COc1ccccc1-c1csc2cnc(Nc3ccc(C(=O)NC[C@@H]4CCCNC4)c(F)c3)nc12`, for which the results for the pIC50 on Focal adhesion kinase 1, in the test on A549 and in the test on MDA-MB-231 were 6.95, 5.30 and 5.54, respectively.

On to `COc1ccccc1-c1csc2cnc(Nc3ccc(C(=O)NCC4CCNCC4)c(F)c3)nc12`, for which the pIC50 was 6.92 on Focal adhesion kinase 1, 5.47 with A549 and 5.82 in the test with MDA-MB-231.

Turning to `COc1ccccc1-c1csc2cnc(Nc3ccc(C(=O)N[C@@H]4CCNC4)c(F)c3)nc12`, the pIC50 at Focal adhesion kinase 1 is 7.15; in the test on A549 it was 6.37; in the test with MDA-MB-231, 6.59.

For the molecule `COc1ccccc1-c1csc2cnc(Nc3cc(F)c(C(=O)NC4CCNCC4)cc3F)nc12`, the pIC50 was 7.62 on Focal adhesion kinase 1, 5.83 with U-87 MG, 5.27 in the test with A549 and 5.59 in the test on MDA-MB-231.

Take `CCOP(=O)(Cc1ccc(Nc2ncc3scc(-c4ccccc4OC)c3n2)cc1)OCC`: the pIC50 was 6.80 on Focal adhesion kinase 1, 5.89 in the test on U-87 MG, 6.02 in the test on A549 and 5.31 with MDA-MB-231.

In the case of `COP(=O)(Cc1ccc(Nc2ncc3scc(-c4cccc(C(C)=O)c4)c3n2)cc1)OC`, the pIC50 on Focal adhesion kinase 1 is 6.45.

In the case of `CNC(=O)c1ccc(Nc2ncc3scc(-c4ccccc4OC)c3n2)cc1`, the pIC50 is 7.10 at Focal adhesion kinase 1; 6.15 in the test on U-87 MG; 6.51 in the test with A549; 5.67 with MDA-MB-231; 6.15 in the test on HK-2.

In the case of `COP(=O)(Cc1ccc(Nc2ncc3scc(-c4cccc(N(C)S(C)(=O)=O)c4)c3n2)cc1)OC`, the pIC50 at Focal adhesion kinase 1 was 6.19.

As for `COc1ccccc1-c1csc2cnc(Nc3ccc(C(=O)NC4CCN(C)CC4)c(F)c3)nc12`, the pIC50 at Focal adhesion kinase 1 is 7.32; with A549, 6.18; with MDA-MB-231, 6.46.

For `COc1ccc(-c2csc3cnc(Nc4ccc(CP(=O)(OC)OC)cc4)nc23)cc1`, the pIC50 on Focal adhesion kinase 1 was 5.97.

Take `CNC(=O)c1ccccc1Nc1nc(Nc2ccc(N3CCOCC3)cc2OC)ncc1Cl`: the results for the pIC50 with U-87 MG, in the test on A549 and in the test with MDA-MB-231 were 5.78, 5.94 and 5.39, respectively.

On to `COc1ccccc1-c1csc2cnc(Nc3ccc(C(=O)NC[C@H]4CCCNC4)c(F)c3)nc12`, for which the pIC50 at Focal adhesion kinase 1 was 6.83; with A549, 5.35; in the test with MDA-MB-231 it was 5.06.

Consider `CCOP(=O)(OCC)C(O)c1ccc(Nc2ncc3scc(-c4ccccc4OC)c3n2)cc1` (centres undefined), for which the pIC50 on Focal adhesion kinase 1 is 6.49; in the test on U-87 MG it was 5.71; with A549, 6.46; with MDA-MB-231, 5.58.

Regarding `CNC(=O)c1cccc(-c2csc3cnc(Nc4ccc(CP(=O)(OC)OC)cc4)nc23)c1`, at Focal adhesion kinase 1, the pIC50 was 6.49.

On to `COc1ccccc1-c1csc2cnc(Nc3ccc(C(=O)NC4CCNCC4)cc3)nc12`, for which the pIC50 was 7.41 on Focal adhesion kinase 1; 6.19 in the test on U-87 MG; 6.44 with A549; 6.96 in the test with MDA-MB-231; 4.94 with HK-2.

Take `COP(=O)(Cc1ccc(Nc2ncc3scc(-c4cccc(S(C)(=O)=O)c4)c3n2)cc1)OC`: the pIC50 on Focal adhesion kinase 1 is 6.85.

`COP(=O)(Cc1ccc(Nc2ncc3scc(-c4cccc(NC(C)=O)c4)c3n2)cc1)OC`: the negative-log IC50 (pIC50) on Focal adhesion kinase 1 was 6.42.

Regarding `CCOP(=O)(Cc1ccc(Nc2ncc3scc(-c4ccccc4OC)c3n2)cc1)N1CCOCC1` (centres undefined), the pIC50 at Focal adhesion kinase 1 was 6.45; in the test with U-87 MG, 5.91; with A549 it was 6.07; with MDA-MB-231, 5.08.

Take `COP(=O)(Cc1ccc(Nc2ncc3scc(-c4ccccc4C(C)=O)c3n2)cc1)OC`: the pIC50 on Focal adhesion kinase 1 was 5.97.

Take `COc1ccccc1-c1csc2cnc(Nc3ccc(C(=O)NC4CCNCC4)c(C)c3)nc12`: the pIC50 at Focal adhesion kinase 1 is 7.59; with U-87 MG it was 6.34; in the test with A549 it was 6.06; in the test on MDA-MB-231, 6.62; in the test on HK-2 it was 5.35.

On to `COc1cc(C(=O)NC2CCNCC2)c(F)cc1Nc1ncc2scc(-c3ccccc3OC)c2n1`, for which the pIC50 is 7.42 on Focal adhesion kinase 1; 5.44 in the test with U-87 MG; 5.72 in the test with A549; 5.94 with MDA-MB-231; 6.11 in the test on HK-2.

`COc1ccccc1-c1csc2cnc(Nc3ccc(NC(=O)[C@H]4CCCNC4)cc3)nc12`: the pIC50 was 6.78 at Focal adhesion kinase 1; 6.52 in the test with U-87 MG; 6.30 with A549; 6.36 with MDA-MB-231; 5.31 in the test with HK-2.

In the case of `COc1ccccc1-c1csc2cnc(Nc3ccc(NC(=O)CN)cc3)nc12`, the pIC50 at Focal adhesion kinase 1 is 6.84; in the test on U-87 MG, 6.68; with A549 it was 5.71; with MDA-MB-231, 5.56.

For the molecule `COc1ccccc1-c1csc2cnc(Nc3ccc(NC(=O)C4CCNCC4)cc3)nc12`, the pIC50 was 7.24 at Focal adhesion kinase 1; 5.97 with U-87 MG; 6.35 in the test with A549; 5.98 in the test on MDA-MB-231; 4.93 with HK-2.

In the case of `COc1ccccc1-c1csc2cnc(Nc3ccc(C(=O)NC4CCNCC4)cc3C)nc12`, the pIC50 at Focal adhesion kinase 1 is 7.58; with U-87 MG, 6.60; with A549, 5.47; in the test with MDA-MB-231 it was 5.49.

Consider `COc1ccccc1-c1csc2cnc(Nc3ccc(CP(=O)(OC)OC)cc3)nc12`, for which the pIC50 at Focal adhesion kinase 1 is 6.87; with U-87 MG it was 5.77; in the test on A549, 5.74; with MDA-MB-231 it was 5.11.

With `CCOP(=O)(Cc1ccc(Nc2ncc3scc(-c4ccccc4OC)c3n2)cc1)NC` (centres undefined), the pIC50 at Focal adhesion kinase 1 is 6.74; with U-87 MG, 5.89; with A549 it was 5.76; with MDA-MB-231 it was 5.92.

Take `COc1ccccc1-c1csc2cnc(Nc3ccc(C(=O)N[C@H]4CCNC4)c(F)c3)nc12`: the results for the pIC50 on Focal adhesion kinase 1, with A549 and with MDA-MB-231 were 6.88, 6.06 and 6.25, respectively.

`CCOc1cc(C(=O)NC2CCNCC2)ccc1Nc1ncc2scc(-c3ccccc3OC)c2n1`: the pIC50 on Focal adhesion kinase 1 was 6.78; with U-87 MG it was 5.69; in the test with A549, 5.24; in the test on MDA-MB-231 it was 5.36.

Usually pIC50 stands for the IC50 on a negative log10 scale, so that one unit is a factor of ten.
